# pEC50, pIC50: −log10 of the molar value. Active and inactive are the calls of the source.
# Columns and labels:
# [1] = Half life in Sprague-Dawley rat at 1 mg/kg, iv administered as single dose measured up to 24 hrs post dose by LC-MS/MS analysis; type: ADME, organism-based; details: in vivo
# [2] = biological target: Free fatty acid receptor 1 (Homo sapiens, UniProt O14842); experiment: Agonist activity at human GPR40 expressed in CHOA12 cells assessed as induction of Ca2+ mobilization by FLIPR assay; type: functional, cell-based
# Free fatty acid receptor 1, sequence (O14842 whole entry): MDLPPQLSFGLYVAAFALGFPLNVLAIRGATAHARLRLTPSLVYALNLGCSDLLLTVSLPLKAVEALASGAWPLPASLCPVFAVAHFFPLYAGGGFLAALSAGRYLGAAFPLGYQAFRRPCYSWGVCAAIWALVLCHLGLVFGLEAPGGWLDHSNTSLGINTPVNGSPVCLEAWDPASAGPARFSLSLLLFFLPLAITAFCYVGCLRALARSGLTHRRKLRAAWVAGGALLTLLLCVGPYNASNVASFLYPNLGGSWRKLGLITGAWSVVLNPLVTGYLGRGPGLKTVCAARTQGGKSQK
# Mus musculus [3] = experiment: Antidiabetic activity in C57BL/6J mouse assessed as increase in active GLP-1 levels at 3 mg/kg, po administered 1 hr prior to glucose challenge measured after 120 mins in presence of DPP4 inhibitor BMS-538305 during OGTT assay by ELISA; type: functional, organism-based
# [4] = Oral bioavailability in Beagle dog at 1 mg/kg administered via gavage as single dose measured up to 24 hrs post dose by LC-MS/MS analysis; type: ADME, organism-based, Canis lupus familiaris; details: in vivo
# Mus musculus [5] = experiment: Antidiabetic activity in C57BL/6J mouse assessed as effect on active GLP-1 levels at 3 mg/kg, po administered 1 hr prior to glucose challenge measured after 120 mins during OGTT assay by ELISA; type: functional, organism-based
# [6] = Oral bioavailability in cynomolgus monkey at 1 mg/kg administered via gavage as single dose measured up to 24 hrs post dose by LC-MS/MS analysis; type: ADME, organism-based, Macaca fascicularis; details: in vivo
# Mus musculus [7] = experiment: Antidiabetic activity in C57BL/6J mouse assessed as reduction in plasma glucose excursion at 3 mg/kg, po administered 1 hr prior to glucose challenge measured after 120 mins by OGTT assay; type: functional, organism-based
# [8] = Half life in human liver microsomes at 1 to 3 uM incubated for 20 mins in presence NADPH measured up to 90 mins by LC/MS/MS analysis; type: ADME, microsome; details: liver microsomes
# [9] = Volume of distribution at steady state in Sprague-Dawley rat at 1 mg/kg, iv administered as single dose measured up to 24 hrs post dose by LC-MS/MS analysis; type: ADME, organism-based; details: in vivo, read-out: Vdss
# [10] = Tmax in Sprague-Dawley rat at 3 mg/kg, po administered as single dose measured up to 24 hrs post dose by LC-MS/MS analysis; type: ADME, organism-based; details: in vivo
# [11] = Half life in cynomolgus monkey at 0.5 mg/kg, iv administered as single dose measured up to 24 hrs post dose by LC-MS/MS analysis; type: ADME, organism-based, Macaca fascicularis; details: in vivo
# [12] = biological target: T1, Amine oxidase [flavin-containing] B (Homo sapiens, UniProt P27338); experiment: Inhibition of MAO-B (unknown origin)
# T1 sequence (P27338 whole entry): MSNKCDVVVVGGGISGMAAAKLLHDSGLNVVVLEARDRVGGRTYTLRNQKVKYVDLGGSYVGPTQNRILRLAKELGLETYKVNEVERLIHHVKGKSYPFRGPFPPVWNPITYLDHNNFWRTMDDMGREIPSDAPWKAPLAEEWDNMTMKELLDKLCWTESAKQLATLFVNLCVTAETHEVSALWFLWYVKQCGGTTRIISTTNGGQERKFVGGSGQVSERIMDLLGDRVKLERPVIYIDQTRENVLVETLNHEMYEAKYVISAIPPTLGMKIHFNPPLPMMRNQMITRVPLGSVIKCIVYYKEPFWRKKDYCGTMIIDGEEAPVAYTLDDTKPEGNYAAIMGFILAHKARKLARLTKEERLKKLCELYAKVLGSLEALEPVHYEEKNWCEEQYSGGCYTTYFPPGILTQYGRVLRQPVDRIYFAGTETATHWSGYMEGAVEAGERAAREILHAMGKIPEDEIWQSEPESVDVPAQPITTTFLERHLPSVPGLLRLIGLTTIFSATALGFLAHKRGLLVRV
# [13] = Clearance in Sprague-Dawley rat at 1 mg/kg, iv administered as single dose measured up to 24 hrs post dose by LC-MS/MS analysis; type: ADME, organism-based; details: in vivo
# Homo sapiens = species: Homo sapiens; experiment: Inhibition of FFAR (unknown origin) at <10 uM
# In short: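 Part of a proprietary selectivity counterscreen panel covering GPCRs (including the related free fatty acid receptors), nuclear hormone receptors, transporters, ion channels and hERG. Activity was scored against a 10 µM threshold.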
# [14] = biological target: Voltage-gated inwardly rectifying potassium channel KCNH2 (Homo sapiens, UniProt Q12809); experiment: Inhibition of human ERG (unknown origin) at <10 uM
# Voltage-gated inwardly rectifying potassium channel KCNH2, sequence (Q12809 whole entry): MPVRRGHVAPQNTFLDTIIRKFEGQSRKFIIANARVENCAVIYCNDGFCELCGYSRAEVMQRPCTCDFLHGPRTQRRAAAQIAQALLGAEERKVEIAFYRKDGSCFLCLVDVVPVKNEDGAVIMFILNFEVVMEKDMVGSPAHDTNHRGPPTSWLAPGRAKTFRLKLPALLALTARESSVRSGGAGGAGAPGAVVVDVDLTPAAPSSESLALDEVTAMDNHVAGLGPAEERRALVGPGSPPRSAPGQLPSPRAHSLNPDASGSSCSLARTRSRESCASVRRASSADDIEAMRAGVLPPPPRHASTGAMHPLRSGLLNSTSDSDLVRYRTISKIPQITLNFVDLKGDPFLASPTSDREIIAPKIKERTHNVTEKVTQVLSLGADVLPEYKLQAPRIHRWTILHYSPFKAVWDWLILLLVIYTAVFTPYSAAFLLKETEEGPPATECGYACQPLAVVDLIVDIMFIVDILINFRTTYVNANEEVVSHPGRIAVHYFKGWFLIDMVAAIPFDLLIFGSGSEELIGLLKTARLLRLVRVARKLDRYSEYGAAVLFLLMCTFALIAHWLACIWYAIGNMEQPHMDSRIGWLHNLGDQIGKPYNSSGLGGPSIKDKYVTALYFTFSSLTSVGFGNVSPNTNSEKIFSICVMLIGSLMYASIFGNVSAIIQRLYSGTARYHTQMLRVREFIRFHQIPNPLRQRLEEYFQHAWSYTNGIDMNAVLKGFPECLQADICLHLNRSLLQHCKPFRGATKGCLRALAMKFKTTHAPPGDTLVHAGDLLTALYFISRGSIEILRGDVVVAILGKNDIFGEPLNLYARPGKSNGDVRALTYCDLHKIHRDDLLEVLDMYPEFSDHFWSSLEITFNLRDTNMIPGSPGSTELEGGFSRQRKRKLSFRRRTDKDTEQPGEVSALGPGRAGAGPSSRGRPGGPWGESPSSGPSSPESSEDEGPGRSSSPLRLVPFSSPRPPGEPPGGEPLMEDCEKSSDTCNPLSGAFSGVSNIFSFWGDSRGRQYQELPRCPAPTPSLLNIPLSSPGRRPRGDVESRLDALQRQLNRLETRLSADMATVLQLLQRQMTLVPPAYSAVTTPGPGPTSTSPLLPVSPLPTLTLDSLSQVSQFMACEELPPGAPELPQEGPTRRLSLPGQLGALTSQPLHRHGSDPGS
# Mus musculus [15] = experiment: Antidiabetic activity in C57BL/6J mouse assessed as increase in plasma insulin levels at 3 mg/kg, po administered 1 hr prior to glucose challenge measured after 120 mins during OGTT by ELISA; type: functional, organism-based
# Mus musculus [16] = experiment: Toxicity in C57BL/6J mouse assessed as induction of hypoglycemia effect at 1 mg/kg, po administered 1 hr prior to glucose challenge measured after 120 mins by IPGTT; type: organism-based; details: in vivo, 2 h
# [17] = Tmax in C57BL6 mouse at 1 mg/kg, po administered as single dose measured up to 24 hrs post dose by LC-MS/MS analysis; type: ADME, organism-based; details: in vivo
# [18] = Cmax in Beagle dog at 1 mg/kg, po administered as single dose measured up to 24 hrs post dose by LC-MS/MS analysis; type: ADME, organism-based, Canis lupus familiaris; set-up: dose 1 mg/kg, route oral; details: in vivo
# [19] = Half life in CD1 mouse at 1 mg/kg, iv administered as bolus dose or 1 mg/kg, po administered as single dose measured up to 24 hrs post dose by LC-MS/MS analysis; type: ADME, organism-based; details: in vivo
# Mus musculus [20] = experiment: Antidiabetic activity in po dosed C57BL/6J mouse assessed as reduction of plasma glucose excursion administered 1 hr prior to glucose challenge measured after 120 mins by IPGTT; type: functional, organism-based
# [21] = Cmax in cynomolgus monkey at 1 mg/kg, po administered as single dose measured up to 24 hrs post dose by LC-MS/MS analysis; type: ADME, organism-based, Macaca fascicularis; set-up: dose 1 mg/kg, route oral; details: in vivo
# [22] = Cmax in Sprague-Dawley rat at 3 mg/kg, po administered as single dose measured up to 24 hrs post dose by LC-MS/MS analysis; type: ADME, organism-based; set-up: dose 3 mg/kg, route oral; details: in vivo
# [23] = Half life in rat liver microsomes at 1 to 3 uM incubated for 20 mins in presence NADPH measured up to 90 mins by LC/MS/MS analysis; type: ADME, microsome; details: liver microsomes
# [24] = Tmax in Beagle dog at 1 mg/kg, po administered as single dose measured up to 24 hrs post dose by LC-MS/MS analysis; type: ADME, organism-based, Canis lupus familiaris; details: in vivo
# Mus musculus [25] = experiment: Antidiabetic activity in C57BL/6J mouse assessed as glucose lowering effect at 0.1 mg/kg, po administered 1 hr prior to glucose challenge measured after 120 mins by IPGTT; type: functional, organism-based
# [26] = Clearance in Beagle dog at 0.5 mg/kg, iv administered as single dose measured up to 24 hrs post dose by LC-MS/MS analysis; type: ADME, organism-based, Canis lupus familiaris; details: in vivo
# [27] = Clearance in CD1 mouse at 1 mg/kg, iv administered as bolus dose or 1 mg/kg, po administered as single dose measured up to 24 hrs post dose by LC-MS/MS analysis; type: ADME, organism-based; details: in vivo
# [28] = Stability in human liver microsomes assessed as parent compound remaining at 1 to 3 uM incubated for 20 mins in presence NADPH measured up to 90 mins by LC/MS/MS analysis; type: ADME, microsome; details: liver microsomes, read-out: Stability
# In short: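 Human or rat liver microsomal incubations. The read-outs were % parent remaining, % D-ring dealkylation metabolites, % GSH adducts, and half-life (min). The metabolites followed were CYP450-mediated oxidative de-alkylation products (phenols) and GSH conjugates.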
structure (smiles),measurement,setting,value
COc1cc(N2CC[C@@H](Oc3ccc(N4N=C(C(F)(F)F)[C@@H](C)[C@@H]4CC(=O)O)cc3)[C@H](C)C2)c(Cl)cn1,half-life,[1],4 h
same,pEC50,[2],7.15
same,Activity,Mus musculus [3],Active
same,bioavailability,[4],62%
same,Activity,Mus musculus [5],inactive
same,bioavailability,[6],61%
same,Activity,Mus musculus [7],Active
same,half-life,[8],1.7 h
same,Vd,[9],0.3 L/kg
same,Tmax,[10],1.3 h
same,half-life,[11],13 h
same,pIC50,[12],5.22
same,clearance,[13],3.4 mL/min/kg
same,inhibition,Homo sapiens,inactive
same,inhibition (INH),[14],Not Active
same,Activity,Mus musculus [15],Active
same,Activity,Mus musculus [16],Non-Toxic
same,Tmax,[17],1 h
same,Cmax,[18],1200 nM
same,half-life,[19],3.1 h
same,Activity,Mus musculus [20],Dose-dependent effect
same,Cmax,[21],1400 nM
same,Cmax,[22],3500 nM
same,half-life,[23],1.35 h
same,Tmax,[24],0.8 h
same,Activity,Mus musculus [25],Active
same,clearance,[26],2.2 mL/min/kg
same,clearance,[27],2 mL/min/kg
same,"remaining at 20 min, up to 3 µM",[28],89%

# From ChEMBL document CHEMBL4020824, “Discovery of Potent and Orally Bioavailable Dihydropyrazole GPR40 Agonists” (J Med Chem, 2018)
